pIC50: −log10 of the molar value.

The results in this text go back to ChEMBL document CHEMBL1125255, “Romazarit: a potential disease-modifying antirheumatic drug” (J Med Chem, 1991).

Series [1] relates to Rattus norvegicus. Description: Compound was evaluated in developing adjuvant arthritis model rats for its effect on paw edema. Format: functional. Details: concentration or dose not given beside the values. In a few lines: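 Female Allen and Hanbury hooded rats, five per group. Right hind paw injected sc on day 0 with heat-killed M. tuberculosis in paraffin oil (5 mg/mL). Compounds given orally as sodium salts in water. Paw volumes of both hind paws measured days 1–4, 1 h after dosing. Percent inhibition taken from area under the curve of the between-paw volume difference.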

The test system of series [2] is Rattus norvegicus. The series can be described thus: Radiographic change was judged in the area of the tarsus region, using an arbitrary scoring system upon termination of the test (14 days dosing of 60 mg/kg) in a model of type II collagen arthritis in the rat. The settings on record: 336 h. Format: functional. An outline of the steps:
(§1)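 Type II collagen arthritis rats, eight per group, oral sodium salts daily from grouping (day 1). Hind limbs X-rayed post mortem. Tibia/talus and tarsus damage scored 0–3 per foot by two observers and averaged; left and right summed (max 6). Compared with arthritic controls by Mann–Whitney U test.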

Series [3] has as its system Rattus norvegicus. The series can be described thus: Radiographic change was judged in the area of the talus joint, using an arbitrary scoring system upon termination of the test (14 days dosing of 60 mg/kg) in a model of type II collagen arthritis in the rat. The settings on record: 336 h. Format: functional. In a few lines:
as §1

Series [4] deals with Rattus norvegicus. The series can be described thus: Hepatic effect assessed by increase in liver weight after 14 days of dosing at 60 mg/kg orally. The class given is functional. An outline of the steps:
(§2)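 Type II collagen arthritis rats, eight per group, daily oral dosing as sodium salts in water for 14 days. Liver weight recorded at termination and expressed as percentage change versus normal animals.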

Series [5] is filed under the species Rattus norvegicus. Description: Percent decrease in serum haptoglobin evaluated in a developing adjuvant arthritis model rats.
Series [6] concerns Rattus norvegicus. Description: Hepatic effect assessed by increase in catalase levels after 14 days of dosing at 60 mg/kg orally. Format: functional. In a few lines:
(§3)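 Type II collagen arthritis rats, eight per group, given oral sodium salts daily for 14 days. At termination liver homogenized in ice-cold 0.25 M sucrose and spun 2000 rpm 10 min. Catalase followed by decline in A240 from H2O2 breakdown, expressed as first-order rate constant K. Result given as % change versus normals.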

Series [7] can be described thus: Partition coefficient (logP). The class given is physicochemical. The settings on record: octanol/water. An outline of the steps:
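Compound dissolved in disodium hydrogen phosphate/citric acid buffer pH 7.4 and partitioned against equal volume octan-1-ol. Buffer-phase UV absorbance read before and after partitioning near λmax. P′ from the octanol:buffer absorbance ratio.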

In series [8] the target is Prostaglandin G/H synthase 1 (Ovis aries) (UniProt P05979). Description: Inhibition of prostaglandin synthetase in sheep seminal vesicle.
Prostaglandin G/H synthase 1 (Ovis aries), sequence (P05979 whole entry, looked up): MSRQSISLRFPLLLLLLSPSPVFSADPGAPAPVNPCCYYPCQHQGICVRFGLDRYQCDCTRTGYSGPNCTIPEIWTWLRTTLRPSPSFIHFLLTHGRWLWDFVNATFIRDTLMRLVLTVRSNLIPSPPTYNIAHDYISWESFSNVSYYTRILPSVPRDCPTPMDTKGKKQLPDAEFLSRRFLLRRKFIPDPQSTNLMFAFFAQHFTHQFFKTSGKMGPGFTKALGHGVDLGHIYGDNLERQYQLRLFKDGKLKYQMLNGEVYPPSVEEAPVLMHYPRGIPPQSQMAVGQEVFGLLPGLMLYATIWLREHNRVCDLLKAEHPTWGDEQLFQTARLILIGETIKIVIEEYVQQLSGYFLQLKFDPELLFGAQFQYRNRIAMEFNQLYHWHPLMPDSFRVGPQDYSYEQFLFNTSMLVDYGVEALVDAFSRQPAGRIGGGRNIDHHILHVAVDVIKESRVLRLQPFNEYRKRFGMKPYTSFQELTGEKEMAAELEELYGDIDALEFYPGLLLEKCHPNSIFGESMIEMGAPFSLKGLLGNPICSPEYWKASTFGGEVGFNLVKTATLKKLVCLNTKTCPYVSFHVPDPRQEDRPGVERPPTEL
Series [9] shares this target. The description is as above. This is another data set of the same source.
Series [10] relates to Rattus norvegicus. Description: Hepatic effect assessed by increase in catalase levels after 14 days of dosing at 40 mg/kg orally. Format: functional. In a few lines: as §3
The subject of series [11] is Rattus norvegicus. Description: Radiographic change was judged in the area of the tarsus region, using an arbitrary scoring system upon termination of the test (14 days dosing of 20 mg/kg)in a model of type II collagen arthritis in the rat. The class given is functional. The settings on record: 336 h. An outline of the steps:
as §1

The test system of series [12] is Rattus norvegicus. Description: Hepatic effect assessed by increase in catalase levels after 14 days of dosing at 20 mg/kg orally. Format: functional. An outline of the steps: as §3
The test system of series [13] is Rattus norvegicus. The series can be described thus: Plasma level in type II collagen arthritis model after 14 days of dosing at 100 mg/kg. Format: functional, organism-based. Details: dose 100 mg/kg. An outline of the steps: (§4)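 Type II collagen arthritis rats dosed orally for 14 days. Plasma drug level measured by reverse-phase C-18 HPLC with UV detection at 282 nm.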

A short description of series [14]: […] level determined in rat type II collagen arthritis model after 14 days dosing of 100 mg/kg. The class given is functional. In a few lines:
(§5)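 Rat type II collagen arthritis, eight rats per group, daily oral dosing as sodium salts in water for 14 days. Plasma haptoglobin determined at termination and compared with normal and arthritic controls by Student's t test.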

Series [15] can be described thus: […] level determined in rat type II collagen arthritis model after 14 days dosing of 40 mg/kg. Format: functional. In a few lines: as §5
Series [16] has as its system Rattus norvegicus. The series can be described thus: Radiographic change was judged in the area of the talus joint, using an arbitrary scoring system upon termination of the test (14 days dosing of 60 mg/kg)in a model of type II collagen arthritis in the rat. Format: functional. The settings on record: 336 h. In a few lines:
as §1

Series [17] concerns Rattus norvegicus. Description: Radiographic change was judged in the area of the talus joint, using an arbitrary scoring system upon termination of the test (14 days dosing of 100 mg/kg)in a model of type II collagen arthritis in the rat. The class given is functional. The settings on record: 336 h. In a few lines:
as §1

Series [18] concerns Rattus norvegicus. Description: Plasma level in type II collagen arthritis model after 14 days of dosing at 20 mg/kg. Format: functional, organism-based. Details: dose 20 mg/kg. In a few lines:
as §4

For series [19], the system named is Rattus norvegicus. Description: Hepatic effect assessed by increase in liver weight after 14 days of dosing at 20 mg/kg orally. Format: functional. An outline of the steps: as §2
Series [20] has as its system Rattus norvegicus. The series can be described thus: Hepatic effect assessed by increase in liver weight after 14 days of dosing at 100 mg/kg orally. Format: functional. In a few lines: as §2
Series [21] concerns Rattus norvegicus. The series can be described thus: Hepatic effect assessed by increase in liver weight after 14 days of dosing at 40 mg/kg orally. Format: functional. In a few lines: as §2
Series [22] has as its system Rattus norvegicus. Description: Radiographic change was judged in the area of the talus joint, using an arbitrary scoring system upon termination of the test (14 days dosing of 20 mg/kg)in a model of type II collagen arthritis in the rat. The class given is functional. The settings on record: 336 h. In a few lines: as §1
In series [23] the test system is Rattus norvegicus. Description: Hepatic effect assessed by increase in catalase levels after 14 days of dosing at 100 mg/kg orally. Format: functional. In a few lines: as §3
Series [24] concerns Rattus norvegicus. The series can be described thus: Plasma level in type II collagen arthritis model after 14 days of dosing at 40 mg/kg. The class given is functional, organism-based. On the set-up: dose 40 mg/kg. In a few lines:
as §4

The subject of series [25] is Rattus norvegicus. Description: Radiographic change was judged in the area of the tarsus region, using an arbitrary scoring system upon termination of the test (14 days dosing of 40 mg/kg)in a model of type II collagen arthritis in the rat. The class given is functional. The settings on record: 336 h. An outline of the steps: as §1
Series [26] deals with Rattus norvegicus. Description: Radiographic change was judged in the area of the tarsus region, using an arbitrary scoring system upon termination of the test (14 days dosing of 100 mg/kg)in a model of type II collagen arthritis in the rat. Format: functional. The settings on record: 336 h. In a few lines: as §1
Series [27] has as its system Rattus norvegicus. Description: Radiographic change was judged in the area of the tarsus region, using an arbitrary scoring system upon termination of the test (14 days dosing of 60 mg/kg)in a model of type II collagen arthritis in the rat. Format: functional. The settings on record: 336 h. An outline of the steps: as §1
Series [28] is filed under the species Homo sapiens. The series can be described thus: Inhibition of human PGE-2 production. The class given is functional. In a few lines:
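Human blood mononuclear cells from healthy volunteers stimulated with 2.5 μg/mL phytohaemagglutinin and incubated 24 h with compound (sodium salt). PGE2 measured by RIA.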

Series [29] deals with Rattus norvegicus. Description: Radiographic change was judged in the area of the talus joint, using an arbitrary scoring system upon termination of the test (14 days dosing of 40 mg/kg)in a model of type II collagen arthritis in the rat. The class given is functional. The settings on record: 336 h. In a few lines: as §1
Series [30] is described as follows: […] level determined in rat type II collagen arthritis model after 14 days dosing of 20 mg/kg. Format: functional. An outline of the steps:
as §5

Series [31] addresses T1, Cyclooxygenase (Rattus norvegicus, UniProt P35355+Q63921).
T1 sequence (P35355 whole entry): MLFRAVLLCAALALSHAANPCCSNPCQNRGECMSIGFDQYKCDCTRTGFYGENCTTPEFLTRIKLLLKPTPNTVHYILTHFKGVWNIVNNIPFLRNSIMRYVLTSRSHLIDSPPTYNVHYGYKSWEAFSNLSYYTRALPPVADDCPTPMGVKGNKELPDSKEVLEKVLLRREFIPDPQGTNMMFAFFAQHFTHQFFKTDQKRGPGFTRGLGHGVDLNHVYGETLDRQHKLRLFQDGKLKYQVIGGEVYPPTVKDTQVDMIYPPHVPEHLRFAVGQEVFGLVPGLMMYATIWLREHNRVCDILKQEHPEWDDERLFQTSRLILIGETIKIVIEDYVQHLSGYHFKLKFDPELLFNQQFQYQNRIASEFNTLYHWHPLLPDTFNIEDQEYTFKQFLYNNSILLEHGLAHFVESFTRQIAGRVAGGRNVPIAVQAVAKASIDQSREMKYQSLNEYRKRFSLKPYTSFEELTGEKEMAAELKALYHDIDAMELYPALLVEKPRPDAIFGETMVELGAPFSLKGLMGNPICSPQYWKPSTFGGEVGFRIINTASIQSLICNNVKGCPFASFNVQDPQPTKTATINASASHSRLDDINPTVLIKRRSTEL
T1 sequence (Q63921 whole entry): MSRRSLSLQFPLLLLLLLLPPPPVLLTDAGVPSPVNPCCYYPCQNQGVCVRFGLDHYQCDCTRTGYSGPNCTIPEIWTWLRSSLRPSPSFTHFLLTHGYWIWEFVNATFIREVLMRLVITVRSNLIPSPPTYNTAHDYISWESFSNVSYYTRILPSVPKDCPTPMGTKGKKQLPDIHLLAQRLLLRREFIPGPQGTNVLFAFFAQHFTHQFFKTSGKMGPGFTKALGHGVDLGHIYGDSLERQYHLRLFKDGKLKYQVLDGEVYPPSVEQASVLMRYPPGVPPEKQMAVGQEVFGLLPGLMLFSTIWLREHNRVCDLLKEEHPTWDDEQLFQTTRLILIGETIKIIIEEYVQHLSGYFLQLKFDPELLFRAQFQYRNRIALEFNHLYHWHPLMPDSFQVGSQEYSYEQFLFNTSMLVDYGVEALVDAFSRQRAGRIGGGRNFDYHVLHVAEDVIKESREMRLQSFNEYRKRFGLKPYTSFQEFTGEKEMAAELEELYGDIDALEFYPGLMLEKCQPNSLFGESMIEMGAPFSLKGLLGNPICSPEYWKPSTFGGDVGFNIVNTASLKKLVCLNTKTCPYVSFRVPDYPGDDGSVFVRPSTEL
The series can be described thus: Inhibition of prostaglandin synthetase in rat renal medulla. Format: functional, tissue-based. In a few lines:
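Same cyclooxygenase protocol run on rat renal medulla homogenate: 5 min 30 °C preincubation with glutathione 1 mM and adrenaline 625 μM. Prostaglandin/thromboxane area compared with the no-drug control.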

Series [32] in a line: […] level determined in rat type II collagen arthritis model after 14 days dosing of 60 mg/kg. Format: functional. An outline of the steps: as §5
Series [33] concerns Rattus norvegicus. Description: Plasma level in type II collagen arthritis model after 14 days of dosing at 60 mg/kg. The class given is functional, organism-based. On the set-up: dose 60 mg/kg. An outline of the steps: as §4

The term Inhibition denotes the drop in the measured response relative to a control, in per cent. Usually inhibition in vivo stands for how much of the control response was suppressed. Broadly, the logP is a log measure of how a compound divides between an organic and an aqueous phase. Usually IC50 stands for the concentration at which inhibition is half-maximal. For `CC(C)(OCc1ccc(-c2ccc(Cl)cc2)cc1)C(=O)O` [CLOBUZARIT], in series [1], the Inhibition is 48%. Moreover, the inhibition in vivo at 60 mg/kg in series [2] was 41%; in series [3], 64%. Also, the Change was 19% in [4] and 164% in series [6]. In addition, the Decrease in series [5] stood at 31%. Besides, the logP in series [7] turned out to be 1.52. Further, the IC50 in series [8] was 950 µM.

For orientation: pIC50 means the IC50 on a negative log10 scale, so that one unit is a factor of ten. With `Cc1nc(-c2ccc(Cl)cc2)oc1COC(C)(C)C(=O)O` [ROMAZARIT], the IC50 in series [9] was 6500 µM; in [31], greater than 300 µM. The Change was -34% in series [10]; -51% in series [12]; 4% in [4]; -5% in series [19]; 13% in series [20]; -3% in series [21]. Further, the Change in series [23] is 19%; in series [6] it was -7%. Moreover, the results for the inhibition in vivo at 20 mg/kg in series [11] and in series [22] were 7% and 33%, respectively. The Inhibition in series [1] was 73%. Besides, the Plasma level in series [13] is 267 µg/mL; in series [18], 64 µg/mL; in series [24] it was 102 µg/mL; in series [33], 172 µg/mL. Further, the Haptoglobin came to 0.34 g/L in series [14], 0.43 g/L in [15], 0.31 g/L in series [30] and 0.32 g/L in series [32]. The inhibition in vivo at 60 mg/kg was determined as 63% in series [16] and 46% in series [27]. Moreover, the values for the inhibition in vivo at 100 mg/kg in [17] and in [26] were 82% and 56%, respectively. Besides, in series [5], the Decrease is listed as 26%. In addition, the figures for the inhibition in vivo at 40 mg/kg in [25] and in series [29] were 35% and 40%, respectively. In [28], this compound had a negative-log IC50 (pIC50) of less than 3.40. The compound also registered a logP in series [7] of 0.34.
